Reference: paper PMC4322771 (Biopolymers, 2008)
Ends that are not written are not given here.

What was measured:
[1] = target: murine CBP KIX domain (CBP(586–672)) (Mus musculus, UniProt P45481); assay: Fluorescence polarization binding to CBP KIX domain
How it was run: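 Test compounds carried a fluorescein label at the amino terminus and were held at a constant concentration. Each was incubated at 25°C with increasing concentrations of exogenously expressed murine CBP KIX domain (residues 586–672). Fluorescence polarization was read at each protein concentration. Dissociation constants were obtained by Levenberg-Marquardt least-squares fitting of the binding data.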

[2] = tested on: Gal4(1–148)+KBP 2.20-mediated transcription; assay: Competitive inhibition, firefly luciferase reporter assay in HeLa cells; assay type: cell-based; conditions: 0 → 20 μM, activity measured 40 h after compound addition

Chain of murine CBP KIX domain (CBP(586–672)) (P45481 586-672): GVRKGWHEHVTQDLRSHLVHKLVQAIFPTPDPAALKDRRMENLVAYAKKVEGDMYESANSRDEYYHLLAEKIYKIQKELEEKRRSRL

Row | Substance | Fold lower dissociation constant for the KIX domain relative to KBP 1.66 [1] | Inhibitory activity on KBP 2.20-mediated transcription (in words) [2]
1 | SWAVYELLFGS-NH2 (C-terminus assumed) [KBP 2.20] | ~ 3 fold | little or no inhibitory activity
2 | SRAVRELLFGS | – | no impact
